Reference: ChEMBL document CHEMBL1138348, “A p-[18F]fluoroethoxyphenyl bicyclic nucleoside analogue as a potential positron emission tomography imaging agent for varicella-zoster virus thymidine kinase gene expression” (J Med Chem, 2007)

Key:
[1] = Inhibition of Varicella zoster virus thymidine kinase; parameters: species or system Human alphaherpesvirus 3
Outline: (§1)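 Purified recombinant VZV TK (7.75 ng), HSV-1 TK (226 ng) or human cytosolic TK-1 (455 ng) in 50 mM Tris-HCl pH 8.0, 2.5 mM MgCl2, 10 mM DTT, 2.5 mM ATP, 1 mg/mL BSA, 10 mM NaF, with 1 µM final [CH3-3H]dThd substrate. Incubated 30 min at 37 °C with varied compound concentrations; the reaction was linear over this time. Product bound on DE-81 filters, washed, and counted by liquid scintillation. Result reported as IC50.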

[2] = Inhibition of HSV1 thymidine kinase; parameters: species or system Human alphaherpesvirus 1; outline: as §1
[3] = target: T1, Thymidine kinase, cytosolic (Homo sapiens, UniProt P04183); assay: Inhibition of human cytosolic thymidine kinase 1; outline: as §1
T1 sequence (P04183 whole entry): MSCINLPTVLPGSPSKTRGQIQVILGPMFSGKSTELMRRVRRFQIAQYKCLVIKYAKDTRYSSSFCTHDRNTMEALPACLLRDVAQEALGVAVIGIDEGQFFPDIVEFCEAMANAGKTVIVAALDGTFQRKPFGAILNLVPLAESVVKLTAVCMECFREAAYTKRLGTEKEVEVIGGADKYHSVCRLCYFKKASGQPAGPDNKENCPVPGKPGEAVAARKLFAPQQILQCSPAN

Heart [4] = assay: Biodistribution in NMRI mouse heart assessed as radioactivity after 2 mins; type: ADME, organism-based; settings: in vivo
Outline: (§2)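 Male NMRI mice (37–43 g) given 0.1 mL HPLC-purified tracer (diluted in water for injection, EtOH <5%; 37 MBq/mL for 11C tracer, 3.7 MBq/mL for 18F tracer) via tail vein under ketamine/xylazine ip anaesthesia. Decapitation at 2 or 60 min, n=3 per time point. Organs dissected, weighed, gamma counted. Results given as %ID (cpm organ/total cpm recovered) or SUV. Blood mass taken as 7% of body mass. Mean ± SD.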

Heart [5] = assay: Biodistribution in NMRI mouse heart assessed as radioactivity after 60 mins; type: ADME, organism-based; settings: in vivo, 1 h; outline: as §2
Stomach [6] = assay: Biodistribution in NMRI mouse stomach assessed as radioactivity after 2 mins; type: ADME, organism-based; settings: in vivo; outline: as §2
Stomach [7] = assay: Biodistribution in NMRI mouse stomach assessed as radioactivity after 60 mins; type: ADME, organism-based; settings: in vivo, 1 h; outline: as §2
Intestine [8] = assay: Biodistribution in NMRI mouse intestine assessed as radioactivity after 2 mins; type: ADME, organism-based; settings: in vivo; outline: as §2
Intestine [9] = assay: Biodistribution in NMRI mouse intestine assessed as radioactivity after 60 mins; type: ADME, organism-based; settings: in vivo, 1 h; outline: as §2
Brain [10] = assay: Biodistribution in NMRI mouse brain assessed as radioactivity after 2 mins; type: ADME, organism-based; settings: in vivo; outline: as §2
Brain [11] = assay: Biodistribution in NMRI mouse brain assessed as radioactivity after 60 mins; type: ADME, organism-based; settings: in vivo, 1 h; outline: as §2
Blood [12] = assay: Biodistribution in NMRI mouse blood assessed as radioactivity after 2 mins; type: ADME, organism-based; settings: in vivo; outline: as §2
Blood [13] = assay: Biodistribution in NMRI mouse blood assessed as radioactivity after 60 mins; type: ADME, organism-based; settings: in vivo, 1 h; outline: as §2
[14] = Partition coefficient, log P in 1-octanol and phosphate buffer at pH 7.4; type: physicochemical; settings: 1-octanol/phosphate buffer
Outline: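 HPLC-isolated tracer (about 550 kBq 11C or 185 kBq 18F) partitioned between 1-octanol and 0.025 M phosphate buffer pH 7.4 (2 mL each). Vortexed 2 min at room temperature, centrifuged 1837 g for 5 min. Aliquots of both phases weighed and gamma counted. P calculated as the cpm/mL ratio after density correction; n=6.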

Mus musculus [15] = species on record: Mus musculus; assay: Biodistribution in NMRI mouse urine assessed as radioactivity after 2 mins; type: ADME, organism-based; settings: in vivo; outline: as §2
Mus musculus [16] = species on record: Mus musculus; assay: Biodistribution in NMRI mouse urine assessed as radioactivity after 60 mins; type: ADME, organism-based; settings: in vivo, 1 h; outline: as §2
Kidney [17] = assay: Biodistribution in NMRI mouse kidney assessed as radioactivity after 2 mins; type: ADME, organism-based; settings: in vivo; outline: as §2
Kidney [18] = assay: Biodistribution in NMRI mouse kidney assessed as radioactivity after 60 mins; type: ADME, organism-based; settings: in vivo, 1 h; outline: as §2
Liver [19] = assay: Biodistribution in NMRI mouse liver assessed as radioactivity after 2 mins; type: ADME, organism-based; settings: in vivo; outline: as §2
Liver [20] = assay: Biodistribution in NMRI mouse liver assessed as radioactivity after 60 mins; type: ADME, organism-based; settings: in vivo, 1 h; outline: as §2
Mus musculus [21] = species on record: Mus musculus; assay: Biodistribution in NMRI mouse spleen + pancreas assessed as radioactivity after 2 mins; type: ADME, organism-based; settings: in vivo; outline: as §2
Mus musculus [22] = species on record: Mus musculus; assay: Biodistribution in NMRI mouse spleen + pancreas assessed as radioactivity after 60 mins; type: ADME, organism-based; settings: in vivo, 1 h; outline: as §2
Lung [23] = assay: Biodistribution in NMRI mouse lungs assessed as radioactivity after 2 mins; type: ADME, organism-based; settings: in vivo; outline: as §2
Lung [24] = assay: Biodistribution in NMRI mouse lungs assessed as radioactivity after 60 mins; type: ADME, organism-based; settings: in vivo, 1 h; outline: as §2
Mus musculus [25] = species on record: Mus musculus; assay: Biodistribution in NMRI mouse carcass assessed as radioactivity after 2 mins; type: ADME, organism-based; settings: in vivo; outline: as §2
Mus musculus [26] = species on record: Mus musculus; assay: Biodistribution in NMRI mouse carcass assessed as radioactivity after 60 mins; type: ADME, organism-based; settings: in vivo, 1 h; outline: as §2
Nucleic Acid [27] = assay: Ratio of drug level in plasma to whole blood in mouse assessed as radioactivity at 11.5 MBq, iv after 2 mins; type: ADME, organism-based; settings: in vivo
Outline: (§3)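 Normal mice given about 11.5 MBq of the [18F] tracer iv, killed by decapitation at 2, 10 or 30 min pi (n = 2 per time). Blood was collected into a K2EDTA tube, weighed and gamma-counted, then centrifuged at 1837g for 10 min. Plasma was weighed and counted. Counts were normalised to sample weight and injected dose as %ID/g, and plasma %ID/g was divided by whole-blood %ID/g.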

Nucleic Acid [28] = assay: Ratio of drug level in plasma to whole blood in mouse assessed as radioactivity at 11.5 MBq, iv after 30 mins; type: ADME, organism-based; settings: in vivo, 0.5 h; outline: as §3
Plasma [29] = assay: Metabolic stability in mouse plasma assessed as radioactivity after 2 mins; type: ADME, cell-free
Outline: (§4)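 Plasma taken 2, 10 or 30 min after iv 18F tracer in normal mice (n=2 per time point), and urine collected at 60 min by manual bladder voiding. Samples spiked with authentic non-radioactive compound and applied without pretreatment to an Oasis HLB column in-line with a C18 RP-HPLC column. Eluate collected as 1 mL fractions and gamma counted. Result given as intact tracer as % of recovered radioactivity.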

Plasma [30] = assay: Metabolic stability in mouse plasma assessed as radioactivity after 10 mins; type: ADME, cell-free; outline: as §4
Plasma [31] = assay: Metabolic stability in mouse plasma assessed as radioactivity after 30 mins; type: ADME, cell-free; settings: 0.5 h; outline: as §4
[32] = Metabolic stability in mouse urine assessed as radioactivity after 1 hr; type: ADME, tissue-based; outline: as §4
Blood [33] = assay: Drug uptake in mouse blood assessed as radioactivity at 11.5 MBq after 2 mins; type: ADME, tissue-based
Outline: (§5)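 About 11.5 MBq of 18F tracer injected iv into mice. Decapitation at 2, 10 or 30 min, n=2 per time point. Blood collected into K2EDTA tubes, weighed and gamma counted. Plasma separated by centrifugation (1837g, 10 min) and counted. Values given as %ID/g normalised to sample weight and injected dose; plasma/whole-blood ratio also derived.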

Blood [34] = assay: Drug uptake in mouse blood assessed as radioactivity at 11.5 MBq after 10 mins; type: ADME, tissue-based; outline: as §5
Blood [35] = assay: Drug uptake in mouse blood assessed as radioactivity at 11.5 MBq after 30 mins; type: ADME, tissue-based; settings: 0.5 h; outline: as §5
Femur [36] = assay: Drug uptake in mouse femur bone assessed as radioactivity at 11.5 MBq after 2 mins; type: ADME, tissue-based; settings: in vivo
Outline: (§6)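 Normal mice given 11.5 MBq of 18F tracer. Killed at 2, 10 or 30 min, two animals per time point. Left and right femur and muscle collected, weighed and gamma counted. Uptake given as %ID/g.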

Femur [37] = assay: Drug uptake in mouse femur bone assessed as radioactivity at 11.5 MBq after 10 mins; type: ADME, tissue-based; settings: in vivo; outline: as §6
Femur [38] = assay: Drug uptake in mouse femur bone assessed as radioactivity at 11.5 MBq after 30 mins; type: ADME, tissue-based; settings: in vivo, 0.5 h; outline: as §6
Nucleic Acid [39] = assay: Ratio of drug level in femur bone to blood in mouse assessed as radioactivity at 11.5 MBq, iv after 30 mins; type: ADME, organism-based; settings: other tissue, 0.5 h
Outline: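 Normal mice injected with 11.5 MBq of the [18F] tracer and killed at 2, 10 or 30 min pi (two animals per time). Left and right femurs were collected, weighed and gamma-counted, and uptake was expressed as %ID/g. Blood %ID/g was reported at the same time points.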

Muscle tissue [40] = assay: Drug uptake in mouse muscle assessed as radioactivity at 11.5 MBq after 2 mins; type: ADME, tissue-based; settings: in vivo; outline: as §6
Muscle tissue [41] = assay: Drug uptake in mouse muscle assessed as radioactivity at 11.5 MBq after 30 mins; type: ADME, tissue-based; settings: in vivo, 0.5 h; outline: as §6
[42] = Drug uptake in LV-VZVTK-IP transduced 293T cells assessed as radioactivity at 185 kBq after 3 hrs; type: ADME, cell-based; settings: human, hek-293t
Outline: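 293T cells stably transduced with lentivirus carrying VZV-tk-IRES-pac (kept in 1 µg/mL puromycin), alongside untransduced control 293T cells. Plated in triplicate at 200 000 cells/well. After 24 h, fresh medium with HPLC-purified tracer added: 1.1 MBq (11C tracer, 0.5 h) or 185 kBq (18F tracer, 3 h), 37 °C. Cells washed with ice-cold PBS and lysed. Gamma counting. Uptake given as % of total radioactivity per mg protein (Bio-Rad assay).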

Nucleic Acid [43] = assay: Ratio of drug level in plasma to whole blood in mouse assessed as radioactivity at 11.5 MBq, iv after 10 mins; type: ADME, organism-based; settings: in vivo; outline: as §3

O=c1nc2oc(-c3ccc(O)cc3)cc2cn1[C@H]1C[C@H](O)[C@@H](CO)O1
IC50 [1]: 0.4 µM | IC50 [2]: > 500 µM | IC50 [3]: > 500 µM

O=c1nc2oc(-c3ccc(OCC[18F])cc3)cc2cn1[C@H]1C[C@H](O)[C@@H](CO)O1
Drug uptake (Heart [4]): 0.3 %ID | Drug uptake (Heart [5]): 0.1 %ID | Drug uptake (Stomach [6]): 1.2 %ID | Drug uptake (Stomach [7]): 1.1 %ID | Drug uptake (Intestine [8]): 17.7 %ID | Drug uptake (Intestine [9]): 44.3 %ID | Drug uptake (Brain [10]): 0 %ID | Drug uptake (Brain [11]): 0 %ID | Drug uptake (Blood [12]): 4.8 %ID | Drug uptake (Blood [13]): 1.5 %ID | logD [14]: 1.2 | Drug uptake (Mus musculus [15]): 11.8 %ID | Drug uptake (Mus musculus [16]): 34.8 %ID | Drug uptake (Kidney [17]): 20.1 %ID | Drug uptake (Kidney [18]): 1.1 %ID | Drug uptake (Liver [19]): 24.7 %ID | Drug uptake (Liver [20]): 4.3 %ID | Drug uptake (Mus musculus [21]): 1.4 %ID | Drug uptake (Mus musculus [22]): 1.1 %ID | Drug uptake (Lung [23]): 0.7 %ID | Drug uptake (Lung [24]): 0.2 %ID | Drug uptake (Mus musculus [25]): 18.3 %ID | Drug uptake (Mus musculus [26]): 11.9 %ID | Ratio (Nucleic Acid [27]): 1.39 | Ratio (Nucleic Acid [28]): 1.02 | Stability (Plasma [29]): 94.7% | Stability (Plasma [30]): 82% | Stability (Plasma [31]): 40.6% | Stability [32]: 91.5% | Drug uptake (Blood [33]): 1.57 % ID/g | Drug uptake (Blood [34]): 1.42 % ID/g | Drug uptake (Blood [35]): 0.63 % ID/g | Drug uptake (Femur [36]): 0.57 % ID/g | Drug uptake (Femur [37]): 0.66 % ID/g | Drug uptake (Femur [38]): 1.25 % ID/g | Ratio (Nucleic Acid [39]): 2 | Drug uptake (Muscle tissue [40]): 0.35 % ID/g | Drug uptake (Muscle tissue [41]): 0.25 % ID/g | Drug uptake [42]: 76.6 %ID | Ratio (Nucleic Acid [43]): 1.34
